Source: ChEMBL document CHEMBL2417507, “Synthesis and bioevaluation of some new isoniazid derivatives” (Bioorg Med Chem, 2013)
≈ marks a conversion by molar mass, not a printed value. Calls of active or inactive are those of the source. The rule behind the calls is not given here.

Experiments:
[1] = system: HCT-8; experiment: Cytotoxicity against human HCT8 cells at 25 ug/mL after 24 hrs by trypan blue exclusion assay; type: cell-based; conditions: hct-8, 24 h
Outline: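 HCT8 cells (3 × 10^5 per 3.5-cm well) treated 24 h, then trypsinised, spun and resuspended in PBS. Suspension mixed 1:1 with 0.4% trypan blue for 1 min and viable/non-viable cells counted on a haemocytometer. Each experiment repeated three times.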

[2] = system: HCT-8; experiment: Cell cycle arrest in human HCT8 cells assessed as accumulation at G2/M phase at 12.5 ug/mL after 24 hrs by propidium iodide staining-based flow cytometric analysis (reference value: 13.83%); type: ADME; conditions: hct-8, 24 h
[3] = system: HCT-8; experiment: Cell cycle arrest in human HCT8 cells assessed as accumulation at S phase at 12.5 ug/mL after 24 hrs by propidium iodide staining-based flow cytometric analysis (reference value: 39.43%); type: ADME; conditions: hct-8, 24 h
[4] = system: HCT-8; experiment: Cell cycle arrest in human HCT8 cells assessed as accumulation at G0/G1 phase at 12.5 ug/mL after 24 hrs by propidium iodide staining-based flow cytometric analysis (reference value: 46.43%); type: ADME; conditions: hct-8, 24 h
[5] = Induction of apoptosis in human HCT8 cells assessed as viable cells at 25 ug/mL after 24 hrs by Annexin V-FITC and propidium iodide staining-based flow cytometric analysis (reference value: 87.7%); type: cell-based, HCT-8; conditions: read-out: Activity
[6] = system: HCT-8; experiment: Induction of apoptosis in human HCT8 cells assessed as early apoptotic cells at 25 ug/mL after 24 hrs by Annexin V-FITC and propidium iodide staining-based flow cytometric analysis (reference value: 1.57%); type: cell-based; conditions: hct-8, 24 h
[7] = system: HCT-8; experiment: Induction of apoptosis in human HCT8 cells assessed as late apoptotic cells at 25 ug/mL after 24 hrs by Annexin V-FITC and propidium iodide staining-based flow cytometric analysis (reference value: 2.97%); type: cell-based; conditions: hct-8, 24 h
[8] = system: HCT-8; experiment: Induction of apoptosis in human HCT8 cells assessed as necrotic cells at 25 ug/mL after 24 hrs by Annexin V-FITC and propidium iodide staining-based flow cytometric analysis (reference value: 7.73%); type: cell-based; conditions: hct-8, 24 h
[9] = system: Acinetobacter baumannii; experiment: Antibacterial activity against Acinetobacter baumannii 247 assessed as growth inhibition at 1 mg/mL after 24 hrs by agar-disk diffusion technique; type: functional, organism-based
Outline: (§1)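 Agar-disk diffusion, adapted: plates seeded with 0.5 McFarland suspension prepared from 24 h cultures; 5 µL of a 1 mg/mL compound solution spotted onto the seeded solid medium; incubated 24 h at 37 °C. Stocks made in DMSO.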

[10] = system: Acinetobacter baumannii; experiment: Antibacterial activity against Acinetobacter baumannii 192 assessed as growth inhibition at 1 mg/mL after 24 hrs by agar-disk diffusion technique; type: functional, organism-based; outline: as §1
[11] = system: Acinetobacter baumannii; experiment: Antibacterial activity against Acinetobacter baumannii 136 assessed as growth inhibition at 1 mg/mL after 24 hrs by agar-disk diffusion technique; type: functional, organism-based; outline: as §1
[12] = system: Acinetobacter baumannii; experiment: Antibacterial activity against Acinetobacter baumannii 135 assessed as growth inhibition at 1 mg/mL after 24 hrs by agar-disk diffusion technique; type: functional, organism-based; outline: as §1
[13] = system: Acinetobacter baumannii; experiment: Antibacterial activity against Acinetobacter baumannii 125 assessed as growth inhibition at 1 mg/mL after 24 hrs by agar-disk diffusion technique; type: functional, organism-based; outline: as §1
[14] = system: Acinetobacter baumannii; experiment: Antibacterial activity against Acinetobacter baumannii 122 assessed as growth inhibition at 1 mg/mL after 24 hrs by agar-disk diffusion technique; type: functional, organism-based; outline: as §1
[15] = system: Enterococcus faecalis; experiment: Antibacterial activity against Enterococcus faecalis 2920 assessed as growth inhibition at 1 mg/mL after 24 hrs by agar-disk diffusion technique; type: functional, organism-based; outline: as §1
[16] = system: Pseudomonas putida; experiment: Antibacterial activity against Pseudomonas putida 160 assessed as growth inhibition at 1 mg/mL after 24 hrs by agar-disk diffusion technique; type: functional, organism-based; outline: as §1
[17] = system: Pseudomonas aeruginosa; experiment: Antibacterial activity against Pseudomonas aeruginosa 1144 assessed as growth inhibition at 1 mg/mL after 24 hrs by agar-disk diffusion technique; type: functional, organism-based; outline: as §1
[18] = system: Pseudomonas aeruginosa; experiment: Antibacterial activity against Pseudomonas aeruginosa 165 assessed as growth inhibition at 1 mg/mL after 24 hrs by agar-disk diffusion technique; type: functional, organism-based; outline: as §1
[19] = system: Pseudomonas aeruginosa; experiment: Antibacterial activity against Pseudomonas aeruginosa ATCC 27853 assessed as growth inhibition at 1 mg/mL after 24 hrs by agar-disk diffusion technique; type: functional, organism-based; outline: as §1
[20] = system: Klebsiella pneumoniae; experiment: Antibacterial activity against Klebsiella pneumoniae 1756 assessed as growth inhibition at 1 mg/mL after 24 hrs by agar-disk diffusion technique; type: functional, organism-based; outline: as §1
[21] = system: Escherichia coli; experiment: Antibacterial activity against Escherichia coli 1777 assessed as growth inhibition at 1 mg/mL after 24 hrs by agar-disk diffusion technique; type: functional, organism-based; outline: as §1
[22] = system: Proteus mirabilis; experiment: Antibacterial activity against Proteus mirabilis 1751 assessed as growth inhibition at 1 mg/mL after 24 hrs by agar-disk diffusion technique; type: functional, organism-based; outline: as §1
[23] = system: Morganella morganii; experiment: Antibacterial activity against Morganella morganii 2810 assessed as growth inhibition at 1 mg/mL after 24 hrs by agar-disk diffusion technique; type: functional, organism-based; outline: as §1
[24] = system: Citrobacter koseri; experiment: Antibacterial activity against Citrobacter koseri 1742 assessed as growth inhibition at 1 mg/mL after 24 hrs by agar-disk diffusion technique; type: functional, organism-based; outline: as §1
[25] = system: Enterobacter cloacae; experiment: Antibacterial activity against Enterobacter cloacae 1845 assessed as growth inhibition at 1 mg/mL after 24 hrs by agar-disk diffusion technique; type: functional, organism-based; outline: as §1
[26] = system: Staphylococcus aureus; experiment: Antibacterial activity against Staphylococcus aureus assessed as growth inhibition at 1 mg/mL after 24 hrs by agar-disk diffusion technique; type: functional, organism-based; outline: as §1
[27] = system: Staphylococcus hominis; experiment: Antibacterial activity against Staphylococcus hominis 1813 assessed as growth inhibition at 1 mg/mL after 24 hrs by agar-disk diffusion technique; type: functional, organism-based; outline: as §1
[28] = system: Mycobacterium tuberculosis; experiment: Antimycobacterial activity against Mycobacterium tuberculosis after 8 days by micro plate Alamar Blue assay; type: functional; conditions: 192 h
Outline: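 Clinical M. tuberculosis strain grown in Middlebrook 7H9 broth. Compounds were dissolved in DMSO and serially diluted twofold on the plate, final 25 to 0.012 µg/mL. Plates were sealed and held 8 days at 37 °C. Alamar Blue with 10% Tween 80 (1:1) was then added for another 24 h at 37 °C. MIC was the lowest concentration preventing the blue-to-pink change.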

[29] = system: Radical scavenging activity; experiment: Antioxidant activity assessed as DPPH radical scavenging activity at 0.1 mg/mL after 30 mins under dark conditions by spectrophotometric analysis relative to control; type: functional
Outline: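 Compounds dissolved in methanol at 0.1 mg/mL; 0.2 mL mixed with 1.8 mL of 2 × 10^-4 M DPPH in methanol and kept in the dark 30 min. Absorbance read at 517 nm. The blank was DPPH plus methanol. TAC (%) = (Abs initial − Abs 30 min)/Abs initial × 100.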

NC(S)(/C=C/c1ccc(Cl)cc1)NNC(=O)c1ccncc1 (centres undefined)
Activity [1]: Toxic | Activity [2]: 15.59% | Activity [3]: 29.41% | Activity [4]: 52.35% | viability at 24 h, 25 ug/mL [5]: 55.4% | Activity [6]: 1.63% | Activity [7]: 19.3% | Activity [8]: 23.7% | growth inhibition (GI) [9]: Active | growth inhibition (GI) [10]: Active | growth inhibition (GI) [11]: Active | growth inhibition (GI) [12]: Active | growth inhibition (GI) [13]: Active | growth inhibition (GI) [14]: Active | growth inhibition (GI) [15]: Active | growth inhibition (GI) [16]: Active | growth inhibition (GI) [17]: Active | growth inhibition (GI) [18]: Active | growth inhibition (GI) [19]: Active | growth inhibition (GI) [20]: Active | growth inhibition (GI) [21]: Active | growth inhibition (GI) [22]: Active | growth inhibition (GI) [23]: Active | growth inhibition (GI) [24]: Active | growth inhibition (GI) [25]: Active | growth inhibition (GI) [26]: Active | growth inhibition (GI) [27]: Active | MIC [28]: 6.25 µg/mL (≈ 18.7 µM) | TAC [29]: 25.7%
